Calls of active or inactive are those of the source. No cut-off for these calls is given here.
How the values were obtained:
HT-29 = experiment: Cytotoxicity against human HT-29 cells measured after 24 to 72 hrs by SRB assay; assay type: functional, cell-based
How it was run: (§1)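 Cells from ATCC: HT-29 in RPMI 1640 with 10% FBS and 1% P/S; OVCAR3 in RPMI 1640 with 20% FBS, 1% P/S and 10 µg/mL insulin. Both kept at 37°C in 5% CO₂ and passaged at most 20 times. Seeded at 2,500–5,000 cells/well, attached overnight, then treated 24, 48 or 72 h (DMSO final 0.25%). Fixed, SRB-stained protein read out; normalized to vehicle; IC₅₀ from dose-response curves.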

OVCAR-3 = experiment: Cytotoxicity against human OVCAR3 cells measured after 24 to 72 hrs by SRB assay; assay type: functional, cell-based; how it was run: as §1
MDA-MB-435 = experiment: Cytotoxicity against human MDA-MB-435 cells after 72 hrs by CellTiter96 AQueous one solution cell proliferation assay; assay type: functional, cell-based; details: MDA-MB-435, 72 h
MDA-MB-231 = experiment: Cytotoxicity against human MDA-MB-231 cells after 72 hrs by CellTiter96 AQueous one solution cell proliferation assay; assay type: functional, cell-based; details: MDA-MB-231, 72 h
[1] = target: DNA topoisomerase 2-alpha (Homo sapiens) (UniProt P11388); experiment: Inhibition of full-length recombinant human topoisomerase-2alpha expressed in yeast expression system assessed as reduction in enzyme-mediated supercoiled pBR322 DNA relaxation at 50 to 100 uM measured after 15 mins by ethidium bromide staining based agarose gel electrophoresis
How it was run: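 Topo IIα (125 ng) with 150 ng negatively supercoiled pBR322 and 1 mM ATP in 10 mM Tris-HCl pH 8.0, 50 mM KCl, 50 mM NaCl, 0.1 mM EDTA, 5 mM MgCl₂, 2.5% glycerol, drug in DMSO; started with enzyme, 15 min at 37°C, SDS/EDTA stop. Products resolved on 1% TBE agarose, ethidium bromide stained, imaged under UV.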

K562 = experiment: Cytotoxicity against human etoposide-sensitive K562 cells after 72 hrs by CellTiter96 AQueous one solution cell proliferation assay; assay type: functional, cell-based; details: K562, 72 h
How it was run: (§2)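 K562 and etoposide-resistant K/VP.5 cells (~1/5 topo IIα level) in suspension at 7.5 × 10⁴ cells/ml exposed to DMSO vehicle or serial compound concentrations (final DMSO 0.5%), triplicate wells; 72 hr at 37°C, then MTS reagent 1 hr at 37°C, absorbance 490 nm. IC₅₀ from four-parameter logistic fit; relative resistance = IC₅₀ K/VP.5 ÷ IC₅₀ K562; n = separate-day repeats.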

[2] = Cytotoxicity against human K/VP.5 cells after 72 hrs by CellTiter96 AQueous one solution cell proliferation assay; assay type: functional, cell-based; details: K/VP.5, 72 h; how it was run: as §2
[3] = Resistance index, ratio of IC50 for human K/VP.5 cells to IC50 for human etoposide-sensitive K562 cells; assay type: functional; how it was run: as §2
[4] = target: DNA topoisomerase 2-alpha (Homo sapiens) (UniProt P11388); details: 100 uM
[5] = Selectivity ratio of IC50 for human OVCAR3 cells to IC50 for human HT-29 cells; assay type: functional

Sequence of DNA topoisomerase 2-alpha (Homo sapiens) (P11388 whole entry): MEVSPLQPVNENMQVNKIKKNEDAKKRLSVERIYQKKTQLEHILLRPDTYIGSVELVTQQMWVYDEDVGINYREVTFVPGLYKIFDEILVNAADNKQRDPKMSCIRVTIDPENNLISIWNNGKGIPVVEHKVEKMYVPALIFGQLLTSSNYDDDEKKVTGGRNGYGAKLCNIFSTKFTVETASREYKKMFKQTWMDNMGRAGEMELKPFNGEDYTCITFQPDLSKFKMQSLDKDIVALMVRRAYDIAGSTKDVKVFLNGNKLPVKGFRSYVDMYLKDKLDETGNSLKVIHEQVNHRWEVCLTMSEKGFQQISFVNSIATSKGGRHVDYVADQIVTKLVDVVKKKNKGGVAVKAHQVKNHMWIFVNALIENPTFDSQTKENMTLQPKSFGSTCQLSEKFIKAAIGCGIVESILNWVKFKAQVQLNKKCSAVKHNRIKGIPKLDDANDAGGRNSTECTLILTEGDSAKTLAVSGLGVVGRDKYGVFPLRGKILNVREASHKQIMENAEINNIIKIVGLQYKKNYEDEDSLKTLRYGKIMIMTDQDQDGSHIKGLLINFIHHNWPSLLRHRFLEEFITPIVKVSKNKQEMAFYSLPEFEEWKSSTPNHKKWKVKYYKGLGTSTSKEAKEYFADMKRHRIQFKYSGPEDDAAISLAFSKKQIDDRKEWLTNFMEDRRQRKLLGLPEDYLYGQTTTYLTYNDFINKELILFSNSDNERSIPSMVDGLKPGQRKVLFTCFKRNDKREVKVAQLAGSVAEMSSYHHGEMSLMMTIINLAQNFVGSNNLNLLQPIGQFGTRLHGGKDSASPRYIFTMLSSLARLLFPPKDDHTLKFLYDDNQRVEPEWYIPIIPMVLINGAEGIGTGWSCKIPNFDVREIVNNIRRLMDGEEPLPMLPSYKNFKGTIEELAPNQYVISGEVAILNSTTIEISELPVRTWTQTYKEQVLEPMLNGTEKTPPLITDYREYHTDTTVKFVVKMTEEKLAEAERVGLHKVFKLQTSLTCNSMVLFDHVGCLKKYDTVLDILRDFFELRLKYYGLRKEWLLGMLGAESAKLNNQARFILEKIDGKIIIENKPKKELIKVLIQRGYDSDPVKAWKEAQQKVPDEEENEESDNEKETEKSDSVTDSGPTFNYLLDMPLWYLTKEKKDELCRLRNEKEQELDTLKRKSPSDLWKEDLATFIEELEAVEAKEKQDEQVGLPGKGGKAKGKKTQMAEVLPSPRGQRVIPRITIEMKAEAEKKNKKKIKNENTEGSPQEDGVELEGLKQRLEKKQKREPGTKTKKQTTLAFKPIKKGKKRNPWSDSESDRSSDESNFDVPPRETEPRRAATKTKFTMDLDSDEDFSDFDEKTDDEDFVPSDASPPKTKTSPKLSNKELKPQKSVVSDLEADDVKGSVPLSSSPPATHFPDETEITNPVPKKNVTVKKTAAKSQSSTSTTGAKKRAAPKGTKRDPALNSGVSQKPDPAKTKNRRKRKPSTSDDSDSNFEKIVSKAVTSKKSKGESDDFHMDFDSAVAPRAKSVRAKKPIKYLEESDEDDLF

SMILES | IC50 (HT-29) [nM] | IC50 (OVCAR-3) [nM] | IC50 (MDA-MB-435) [nM] | IC50 (MDA-MB-231) [nM] | inhibition [1] | IC50 (K562) [nM] | IC50 [2] [nM] | Ratio IC50 [3] | inhibition [4] | Ratio IC50 [5]
COc1cc2c(O[C@@H]3OC[C@@H](OC(C)=O)[C@H](OC(C)=O)[C@H]3OC(C)=O)c3c(c(-c4ccc5c(c4)OCO5)c2cc1OC)C(=O)OC3 | 160 | 570 | 230 | 5100 | – | – | – | – | – | –
COc1cc2c(O[C@@H]3OC[C@H](OC(C)=O)[C@H](OC(C)=O)[C@H]3OC(C)=O)c3c(c(-c4ccc5c(c4)OCO5)c2cc1OC)COC3 | 1400 | > 10000 | – | – | – | – | – | – | – | –
COc1cc2c(O[C@@H]3O[C@H](COC(C)=O)[C@@H](O[C@@H]4O[C@H](COC(C)=O)[C@H](OC(C)=O)[C@H](OC(C)=O)[C@H]4OC(C)=O)[C@H](OC(C)=O)[C@H]3OC(C)=O)c3c(c(-c4ccc5c(c4)OCO5)c2cc1OC)C(=O)OC3 | 2000 | > 10000 | > 10000 | > 10000 | – | – | – | – | – | –
COc1cc2c(O[C@@H]3OC[C@H](OC(C)=O)[C@H](OC(C)=O)[C@H]3OC(C)=O)c3c(c(-c4ccc5c(c4)OCO5)c2cc1OC)C(=O)OC3 | 140 | 290 | 140 | 1000 | Active | 850 | 920 | 1.08 | – | –
COCc1c(C(=O)OC)c(-c2ccc3c(c2)OCO3)c2cc(OC)c(OC)cc2c1O[C@@H]1OC[C@@H](OC)[C@H](OC)[C@H]1OC | 1700 | 450 | – | – | – | – | – | – | – | –
COc1cc([C@@H]2c3cc4c(cc3[C@@H](O[C@@H]3O[C@@H]5CO[C@@H](C)O[C@H]5[C@H](O)[C@H]3O)[C@H]3COC(=O)[C@H]23)OCO4)cc(OC)c1O [ETOPOSIDE] | 15000 | 2900 | – | – | – | 1220 | 35400 | 28.98 | Active | –
CC(=O)O[C@H]1C(=O)[C@@]2(C)[C@H]([C@H](OC(=O)c3ccccc3)[C@]3(O)C[C@H](OC(=O)[C@H](O)[C@@H](NC(=O)c4ccccc4)c4ccccc4)C(C)=C1C3(C)C)[C@]1(OC(C)=O)CO[C@@H]1C[C@@H]2O [PACLITAXEL] | 11 | 11 | – | – | – | – | – | – | – | –
COc1cc2c(O[C@H]3OC[C@@H](OC(C)=O)[C@@H](OC(C)=O)[C@@H]3OC(C)=O)c3c(c(-c4ccc5c(c4)OCO5)c2cc1OC)C(=O)OC3 | 46 | 370 | 500 | 2200 | – | – | – | – | – | –
COc1cc2c(O[C@@H]3OC[C@H](OC(C)=O)[C@H](OC(C)=O)[C@H]3OC(C)=O)c3c(c(-c4ccc5c(c4)OCO5)c2cc1OC)COC3=O | 470 | > 10000 | – | – | – | – | – | – | – | –
COc1cc2c(O[C@@H]3OC[C@@H](O)[C@H](O)[C@H]3O)c3c(c(-c4ccc5c(c4)OCO5)c2cc1OC)C(=O)OC3 | 1400 | 690 | – | – | – | – | – | – | – | –
COc1cc2c(O[C@@H]3OC[C@H](O)[C@H](O)[C@H]3O)c3c(c(-c4ccc5c(c4)OCO5)c2cc1OC)C(=O)OC3 [ACUTISSIMALIGNAN A] | – | 4800 | – | – | – | – | – | – | – | –
COc1cc2c(O[C@@H]3OC[C@@H](OC)[C@H](OC)[C@H]3OC)c3c(c(-c4ccc5c(c4)OCO5)c2cc1OC)C(=O)OC3 | 18 | 7600 | – | – | Active | 470 | 430 | 0.91 | – | >400
CCOC(=O)c1c(C(=O)OCC)c(-c2ccc3c(c2)OCO3)c2cc(OC)c(OC)cc2c1O[C@@H]1OC[C@H](OC(C)=O)[C@H](OC(C)=O)[C@H]1OC(C)=O | > 10000 | > 10000 | – | – | – | – | – | – | – | –
COc1cc2c(O[C@@H]3OC[C@H](OC)[C@H](OC)[C@H]3OC)c3c(c(-c4ccc5c(c4)OCO5)c2cc1OC)C(=O)OC3 | 130 | 810 | 140 | 650 | inactive | 1260 | 1280 | 1.02 | – | –
COc1cc2c(O)c3c(c(-c4ccc5c(c4)OCO5)c2cc1OC)C(=O)OC3 [DIPHYLLIN] | – | – | – | – | – | 2380 | 2310 | 0.97 | – | –

Reference: ChEMBL document CHEMBL4219229, “Synthesis and antiproliferative activity of derivatives of the phyllanthusmin class of arylnaphthalene lignan lactones” (Bioorg Med Chem, 2018)
